Key:
[1] = AUC (0 to 3 hrs) in wild-type FVB mouse at 50 mg/kg, po; assay type: ADME, organism-based; design: time < 3 hr, dose 50 mg/kg, route oral; conditions: plasma
[2] = AUC (0 to 3 hrs) in BCRP-/- mouse at 50 mg/kg, po; assay type: ADME, organism-based; design: time < 3 hr, dose 50 mg/kg, route oral; conditions: plasma
[3] = Cmax in wild-type FVB mouse at 20 mg/kg, ip; assay type: ADME, organism-based; design: dose 20 mg/kg, route intraperitoneal; conditions: in vivo
Method in brief: (§1)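 Male FVB or Bcrp1(−/−) mice (6–10 weeks), nonsoy chow ≥1 week, fasted 12 h. Single i.p. 20 mg/kg from 2 mg/ml solution in 100 mM sodium bicarbonate–PEG 300 (7:3), pH 10; n = 5. Serial tail blood at 10 time points under isoflurane; whole-blood genistein and conjugates by UPLC-MS/MS; noncompartmental analysis.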

[4] = Cmax in BCRP-/- mouse at 20 mg/kg, ip; assay type: ADME, organism-based; design: dose 20 mg/kg, route intraperitoneal; conditions: in vivo; method in brief: as §1
[5] = Elimination rate constant in wild-type FVB mouse at 20 mg/kg, ip; assay type: ADME, organism-based; design: dose 20 mg/kg, route intraperitoneal; conditions: in vivo; method in brief: as §1
[6] = system: Mus musculus; experiment: Elimination rate constant in BCRP-/- mouse at 20 mg/kg, ip; assay type: ADME, organism-based; design: dose 20 mg/kg, route intraperitoneal; conditions: in vivo; method in brief: as §1
[7] = Half life in wild-type FVB mouse at 20 mg/kg, ip; assay type: ADME, organism-based; design: dose 20 mg/kg, route intraperitoneal; conditions: in vivo; method in brief: as §1
[8] = system: Mus musculus; experiment: Half life in BCRP-/- mouse at 20 mg/kg, ip; assay type: ADME, organism-based; design: dose 20 mg/kg, route intraperitoneal; conditions: in vivo; method in brief: as §1
[9] = AUC ( 0 to t) in wild-type FVB mouse at 20 mg/kg, ip; assay type: ADME, organism-based; design: dose 20 mg/kg, route intraperitoneal; conditions: plasma; method in brief: as §1
[10] = AUC ( 0 to t) in BCRP-/- mouse at 20 mg/kg, ip; assay type: ADME, organism-based; design: dose 20 mg/kg, route intraperitoneal; conditions: plasma
[11] = Drug metabolism in BCRP-/- mouse small intestine S9 fraction assessed as compound sulfation rate at 10 uM by UPLC-MS/MS analysis; assay type: ADME, tissue-based; conditions: s9, 10 µM
Method in brief: (§2)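 S9 from liver, small intestine or colon of FVB or Bcrp1(−/−) mice, 1 mg/ml protein, with 10 μM genistein in 50 mM potassium phosphate pH 7.4, 0.88 mM MgCl2, 4.4 mM saccharolactone, 0.022 mg/ml alamethicin. Glucuronidation started with 3.5 mM UDPGA; sulfation used 0.1 mM PAPS instead. 37°C, 60 min; n = 4.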

[12] = Drug metabolism in wild-type FVB mouse colon S9 fraction assessed as compound glucuronidation rate at 10 uM by UPLC-MS/MS analysis; assay type: ADME, tissue-based; conditions: s9, 10 µM; method in brief: as §2
[13] = Drug metabolism in BCRP-/- mouse colon S9 fraction assessed as compound glucuronidation rate at 10 uM by UPLC-MS/MS analysis; assay type: ADME, tissue-based; conditions: s9, 10 µM; method in brief: as §2
[14] = Drug metabolism in wild-type FVB mouse small intestine S9 fraction assessed as compound glucuronidation rate at 10 uM by UPLC-MS/MS analysis; assay type: ADME, tissue-based; conditions: s9, 10 µM; method in brief: as §2
[15] = Drug metabolism in BCRP-/- mouse small intestine S9 fraction assessed as compound glucuronidation rate at 10 uM by UPLC-MS/MS analysis; assay type: ADME, tissue-based; conditions: s9, 10 µM; method in brief: as §2
[16] = Drug metabolism in wild-type FVB mouse hepatic S9 fraction assessed as compound sulfation rate at 10 uM by UPLC-MS/MS analysis; assay type: ADME, Liver; conditions: s9, 10 µM; method in brief: as §2
[17] = Drug metabolism in BCRP-/- mouse hepatic S9 fraction assessed as compound sulfation rate at 10 uM by UPLC-MS/MS analysis; assay type: ADME, Liver; conditions: s9, 10 µM; method in brief: as §2
[18] = Drug metabolism in wild-type FVB mouse colon S9 fraction assessed as compound sulfation rate at 10 uM by UPLC-MS/MS analysis; assay type: ADME, tissue-based; conditions: s9, 10 µM; method in brief: as §2
[19] = Drug metabolism in BCRP-/- mouse colon S9 fraction assessed as compound sulfation rate at 10 uM by UPLC-MS/MS analysis; assay type: ADME, tissue-based; conditions: s9, 10 µM; method in brief: as §2
[20] = Drug metabolism in wild-type FVB mouse small intestine S9 fraction assessed as compound sulfation rate at 10 uM by UPLC-MS/MS analysis; assay type: ADME, tissue-based; conditions: s9, 10 µM; method in brief: as §2
[21] = Cmax in BCRP-/- mouse at 8 mg/kg, po; assay type: ADME, organism-based; design: dose 8 mg/kg, route oral; conditions: in vivo
[22] = Cmax in BCRP-/- mouse at 50 mg/kg, po; assay type: ADME, organism-based; design: dose 50 mg/kg, route oral; conditions: in vivo
[23] = system: Intestine; experiment: Drug uptake in wild-type FVB mouse small intestine at 10 uM by UPLC-MS/MS analysis; assay type: ADME, tissue-based; conditions: in vivo
Method in brief: (§3)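 In situ perfusion in FVB or Bcrp1(−/−) mice (n = 4): small intestine and colon (8–12 cm each) perfused together with 10 μM genistein in HBSS pH 7.4, 0.191 ml/min, 37°C. After 30-min washout, perfusate sampled at 60, 90, 120, 150 min; runs discarded if water flux >10% per 10 cm. Percent absorbed by UPLC-MS/MS.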

[24] = organism: Mus musculus; experiment: Drug uptake in BCRP-/- mouse small intestine at 10 uM by UPLC-MS/MS analysis; assay type: ADME, organism-based; conditions: in vivo; method in brief: as §3
[25] = system: Colon; experiment: Drug uptake in wild-type FVB mouse colon at 10 uM by UPLC-MS/MS analysis; assay type: ADME, tissue-based; conditions: in vivo; method in brief: as §3
[26] = organism: Mus musculus; experiment: Drug uptake in BCRP-/- mouse colon at 10 uM by UPLC-MS/MS analysis; assay type: ADME, organism-based; conditions: in vivo; method in brief: as §3
[27] = Biliary excretion in wild-type FVB mouse measured after 2.5 hrs post intestinal perfusion by UPLC-MS/MS analysis; assay type: ADME; conditions: bile, read-out: Drug excretion
Method in brief: (§4)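 Gallbladder bile taken after 2.5 h of simultaneous small intestine/colon perfusion with 10 μM genistein (HBSS pH 7.4, 0.191 ml/min) in FVB or Bcrp1(−/−) mice (n = 4). Bile diluted 20-fold in HBSS, daidzein internal standard in acetonitrile added, dried and reconstituted. Genistein and conjugates quantified by UPLC-MS/MS.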

[28] = Biliary excretion in BCRP-/- mouse measured after 2.5 hrs post intestinal perfusion by UPLC-MS/MS analysis; assay type: ADME; conditions: bile, read-out: Drug excretion; method in brief: as §4
[29] = Drug transport in human Caco2 cells assessed as basolateral excretion of compound at 2 uM after 4 hrs by UPLC-MS/MS analysis in presence of BCRP inhibitor Ko143; assay type: ADME, cell-based; conditions: caco-2, 4 h
Method in brief: (§5)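 Caco-2 TC7 monolayers on 3 μm polycarbonate inserts, used 19–22 days post-seeding (TEER ≥460 Ω/cm2). Genistein 2 or 10 μM in HBSS pH 7.4 applied apically, ±5 μM Ko143 apically; sampling both sides at 0–4 h hourly with replacement, triplicate. Genistein and four conjugates plus intracellular amounts at 4 h by UPLC-MS/MS; mass balance versus dose added.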

[30] = Drug recovery in human Caco2 cells at 2 to 10 uM after 4 hrs by UPLC-MS/MS analysis; assay type: ADME, cell-based; conditions: Caco-2, read-out: Drug recovery; method in brief: as §5
[31] = system: BCRP; experiment: Drug recovery in human Caco2 cells at 2 to 10 uM after 4 hrs by UPLC-MS/MS analysis in presence of BCRP inhibitor Ko143; assay type: ADME, cell-based; conditions: Caco-2, with Ko143 (BCRP inhibitor, concentration not stated), read-out: Drug recovery; method in brief: as §5
[32] = system: Blood; experiment: Drug metabolism in Wistar rat blood at 3.8 uM after 4 hrs by UPLC-MS/MS analysis; assay type: ADME, tissue-based
Method in brief: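 Glucuronide mix (G-7-G plus G-4′-G, 3 μM) with 3.8 μM genistein incubated in fresh Wistar rat blood, 37°C shaking bath up to 4 h; sulfate runs used 0.8 μM sulfates plus 2.2 μM aglycone. Samples at 0, 60, 120, 240 min quenched with acetonitrile/daidzein, analysed by UPLC-MS/MS; 50 mM phosphate buffer pH 7.4 as negative control; n = 3.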

[33] = Drug metabolism in wild-type FVB mouse hepatic S9 fraction assessed as compound glucuronidation rate at 10 uM by UPLC-MS/MS analysis; assay type: ADME, Liver; conditions: s9, 10 µM; method in brief: as §2
[34] = Drug metabolism in BCRP-/- mouse hepatic S9 fraction assessed as compound glucuronidation rate at 10 uM by UPLC-MS/MS analysis; assay type: ADME, Liver; conditions: s9, 10 µM; method in brief: as §2
[35] = Cmax in wild-type FVB mouse at 2 mg/kg, po; assay type: ADME, organism-based; design: dose 2 mg/kg, route oral; conditions: in vivo
Method in brief: (§6)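 Male wild-type FVB or Bcrp1(−/−) mice (6–10 weeks) on nonsoy chow ≥1 week, fasted 12 h with water, refed at 4 h. Oral gavage of 2 or 20 mg/kg as 4 mg/ml suspension in oral suspending vehicle; n = 5. Tail-snip blood at 10 time points under isoflurane, whole blood by UPLC-MS/MS (MRM); noncompartmental analysis.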

[36] = Cmax in BCRP-/- mouse at 2 mg/kg, po; assay type: ADME, organism-based; design: dose 2 mg/kg, route oral; conditions: in vivo; method in brief: as §6
[37] = Cmax in wild-type FVB mouse at 20 mg/kg, po; assay type: ADME, organism-based; design: dose 20 mg/kg, route oral; conditions: in vivo; method in brief: as §6
[38] = Cmax in BCRP-/- mouse at 20 mg/kg, po; assay type: ADME, organism-based; design: dose 20 mg/kg, route oral; conditions: in vivo; method in brief: as §6
[39] = Elimination rate constant in BCRP-/- mouse at 2 mg/kg, po; assay type: ADME, organism-based; design: dose 2 mg/kg, route oral; conditions: in vivo; method in brief: as §6
[40] = Half life in BCRP-/- mouse at 2 mg/kg, po; assay type: ADME, organism-based; design: dose 2 mg/kg, route oral; conditions: in vivo; method in brief: as §6
[41] = AUC ( 0 to t) in wild-type FVB mouse at 2 mg/kg, po; assay type: ADME, organism-based, Plasma; design: dose 2 mg/kg, route oral; method in brief: as §6
[42] = AUC ( 0 to t) in BCRP-/- mouse at 2 mg/kg, po; assay type: ADME, organism-based; design: dose 2 mg/kg, route oral; conditions: plasma; method in brief: as §6
[43] = AUC ( 0 to t) in wild-type FVB mouse at 20 mg/kg, po; assay type: ADME, organism-based; design: dose 20 mg/kg, route oral; conditions: plasma; method in brief: as §6
[44] = AUC ( 0 to t) in BCRP-/- mouse at 20 mg/kg, po; assay type: ADME, organism-based; design: dose 20 mg/kg, route oral; conditions: plasma; method in brief: as §6

SMILES: O=c1c(-c2ccc(O)cc2)coc2cc(O)cc(O)c12 [GENISTEIN]
- AUC(0-t) at 3 h [1]: 0.9 µM·h
- AUC(0-t) at 3 h [2]: 5 µM·h
- Cmax [3]: 2680 nM
- Cmax [4]: 4420 nM
- k el [5]: 6.39e-05 s⁻¹
- Kel [6]: 0.52 h⁻¹
- half-life [7]: 4.8 h
- t1/2 [8]: 2.8 h
- AUC(0-t) [9]: 10 µM·h
- AUC(0-t) [10]: 11.5 µM·h
- Drug metabolism [11]: metabolite_not_detected
- Drug metabolism [12]: 78 pmol/min/mg
- Drug metabolism [13]: 117 pmol/min/mg
- Drug metabolism [14]: metabolite_not_detected
- Drug metabolism [15]: metabolite_not_detected
- Drug metabolism [16]: 13.3 pmol/min/mg
- Drug metabolism [17]: 7.9 pmol/min/mg
- Drug metabolism [18]: 26.5 pmol/min/mg
- Drug metabolism [19]: 15.2 pmol/min/mg
- Drug metabolism [20]: metabolite_not_detected
- Cmax [21]: 1100 nM
- Cmax [22]: 200 nM
- Drug uptake [23]: 87%
- Drug uptake [24]: 74%
- Drug uptake [25]: 46%
- Drug uptake [26]: 52%
- concentration at 2.5 h [27]: 9900 nM
- concentration at 2.5 h [28]: 9100 nM
- Drug transport [29]: Not Active
- recovery at 4 h, up to 10 µM [30]: 92.3%
- recovery at 4 h, up to 10 µM [31]: 87.8%
- Stability [32]: Stable
- Drug metabolism [33]: 1299 pmol/min/mg
- Drug metabolism [34]: 2737 pmol/min/mg
- Cmax [35]: 100 nM
- Cmax [36]: 230 nM
- Cmax [37]: 650 nM
- Cmax [38]: 3350 nM
- k el [39]: 7.5e-05 s⁻¹
- half-life [40]: 3.8 h
- AUC(0-t) [41]: 0.36 µM·h
- AUC(0-t) [42]: 0.71 µM·h
- AUC(0-t) [43]: 6.05 µM·h
- AUC(0-t) [44]: 16.4 µM·h

Reference: ChEMBL document CHEMBL3526009, “Breast cancer resistance protein (ABCG2) determines distribution of genistein phase II metabolites: reevaluation of the roles of ABCG2 in the disposition of genistein” (Drug Metab Dispos, 2012)
